Data taken from paper PMC6072051 (MedChemComm, 2017).

Key:
ICL1 = details: DL-isocitrate as substrate, LDH assay; cited from earlier work
M. tuberculosis ICL1 [1] = biological target: T1, M. tuberculosis ICL1 (Mycobacterium tuberculosis, UniProt P9WKK7); experiment: 1H NMR assay of ICL1-catalysed turnover of DL-isocitrate; assay type: biochemical; details: for single concentration inhibition of ICL1: 100 μM inhibitor, 190 nM ICL1, 1 mM DL-isocitrate, 5 mM MgCl2
T1 sequence (P9WKK7 1-428): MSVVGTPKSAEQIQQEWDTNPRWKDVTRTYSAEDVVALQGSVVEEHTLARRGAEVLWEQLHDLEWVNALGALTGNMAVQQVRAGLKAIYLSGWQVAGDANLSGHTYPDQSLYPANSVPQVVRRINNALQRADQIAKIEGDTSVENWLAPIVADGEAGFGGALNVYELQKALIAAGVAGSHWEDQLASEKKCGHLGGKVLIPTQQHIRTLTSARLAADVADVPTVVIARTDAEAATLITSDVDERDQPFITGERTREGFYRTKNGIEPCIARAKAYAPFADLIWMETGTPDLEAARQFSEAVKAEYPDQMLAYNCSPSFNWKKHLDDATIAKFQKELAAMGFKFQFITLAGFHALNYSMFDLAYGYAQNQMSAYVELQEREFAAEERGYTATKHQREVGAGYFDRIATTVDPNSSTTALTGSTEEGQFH
In short: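 Recombinant ICL1 from E. coli BL21(DE3), purified by His-trap and gel filtration. Reactions in 50 mM Tris-D11 pH 7.5, 90% H2O/10% D2O at 300 K. 1H spectra with excitation-sculpting water suppression every ~1.3 min track the isocitrate decrease and the succinate singlet at 2.3 ppm. Initial rates from 15–20 min; inhibitors at varied concentrations; triplicates; IC50 by 3-parameter sigmoid fit.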

M. tuberculosis ICL1 [2] = biological target: T1, M. tuberculosis ICL1; experiment: 1H NMR ICL1 enzyme kinetics; assay type: biochemical; details: methylisocitrate as substrate, 190 nM ICL1, 5 mM MgCl2

## O=C(O)CC(C(=O)O)C(O)C(=O)O (racemic) [DL-isocitrate, DL-Isocitrate]
ICL1
  Km: 190 µM
  kcat: 5.24 s^–1

## O=C(O)CC[N+](=O)[O-] [3-Nitropropionate, reference compound]
M. tuberculosis ICL1 [1]
  single concentration inhibition of ICL1: most potent inhibitor

## CCOC(=O)c1ccc(CC(=O)c2oc3cc(O)ccc3c2C)o1 [Compound 29]
M. tuberculosis ICL1 [1]
  IC50: > 100 µM
  single concentration inhibition of ICL1: significantly inhibited ICL1

## CCOC(=O)c1cc2cc(CC(=O)c3ccc(O)cc3O)ccc2o1 [Compound 38]
M. tuberculosis ICL1 [1]
  IC50: > 100 µM
  single concentration inhibition of ICL1: significantly inhibited ICL1

## COC(=O)C=CC(=O)c1ccc(OC)cc1 [Methyl-4-(4-methoxyphenyl)-4-oxobut-2-enoate, reference compound]
M. tuberculosis ICL1 [1]
  single concentration inhibition of ICL1: weakest of the four tested

## C[C@](CC(=O)O)(C(=O)O)[C@H](O)C(=O)O [methylisocitrate]
M. tuberculosis ICL1 [2]
  substrate concentration above which substrate inhibition was observed: exceeded 1 mM
